Experiments:
Mus musculus [1] = test: Toxicity in mouse assessed as effect on survival at 160 mg/kg, po administered for 3 days measured after 30 days; type: organism-based; conditions: in vivo, 720 h
Procedure, shortened: (§1)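 Groups of five healthy mice were dosed per os for three consecutive days, suspended in 0.5% hydroxyethylcellulose–0.1% Tween 80. Behaviour and appearance were monitored twice daily for 30 days, with survival assessed at 30 days. Non-toxic was defined as all 5 surviving with normal appearance and behaviour.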

[2] = molecular target: Botulinum neurotoxin type A (Clostridium botulinum) (UniProt P0DPI0); test: Inhibition of Clostridium botulinum BoNT/A light chain at 20 uM using P39 as substrate preincubated for 10 mins followed by substrate addition measured after 10 mins by HPLC method relative to control
Procedure, shortened: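 Purified BoNT/A light chain (20 nM) with 0.2 mg/mL BSA in 50 mM HEPES pH 7.4, preincubated with compound for 10 min at room temperature. Cleavage fragments were separated by reversed-phase HPLC (214/280 nm). Percent inhibition was taken from fragment peak areas with vs without compound. Mean of three experiments.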

[3] = molecular target: Botulinum neurotoxin type A (Clostridium botulinum) (UniProt P0DPI0); test: Inhibition of Clostridium botulinum BoNT/A holotoxin-mediated SNAP-25 cleavage in mouse HBG3 cell-derived motor neurons assessed as full length of SNAP-25 at 20 uM preincubated for 30 mins followed by intoxication measured after 4 hrs by Western blot method relative to control; set-up: scale not given: the % may be the effect or the level left
[4] = molecular target: Botulinum neurotoxin type A (Clostridium botulinum) (UniProt P0DPI0); test: (§2) Inhibition of Clostridium botulinum BoNT/A holotoxin-mediated SNAP-25 cleavage in mouse HBG3 cell-derived motor neurons preincubated for 30 mins followed by intoxication measured after 4 hrs by Western blot method
[5] = molecular target: T1, Botulinum neurotoxin type A (Clostridium botulinum, UniProt P0DPI0); test: as §2
[6] = molecular target: Botulinum neurotoxin type A (Clostridium botulinum) (UniProt P0DPI0); test: Inhibition of Clostridium botulinum BoNT/A holotoxin-mediated SNAP-25 cleavage in mouse HBG3 cell-derived motor neurons assessed as full length of SNAP-25 at 20 uM treated at 30 mins post intoxication by Western blot method relative to control; set-up: scale not given: the % may be the effect or the level left
[7] = molecular target: Botulinum neurotoxin type A (Clostridium botulinum) (UniProt P0DPI0); test: Inhibition of Clostridium botulinum BoNT/A holotoxin-mediated SNAP-25 cleavage in mouse HBG3 cell-derived motor neurons assessed as full length of SNAP-25 at 20 uM treated at 60 mins post intoxication by Western blot method relative to control; set-up: scale not given: the % may be the effect or the level left
Mus musculus [8] = test: Toxicity in mouse assessed as effect on behavior at 160 mg/kg, po administered for 3 days measured 2 times a day for 30 days; type: organism-based; conditions: in vivo, 720 h; procedure, shortened: as §1
Mus musculus [9] = test: Toxicity in mouse assessed as effect on appearance at 400 to 600 mg/kg, po administered as single dose measured 2 times a day for 30 days; type: organism-based; conditions: in vivo, 720 h
Procedure, shortened: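 Two groups of 5 healthy mice each received one oral dose, 400 or 600 mg/kg. Survival, appearance and behaviour were followed for 30 days. Non-toxic was defined as all 5 surviving with normal appearance and behaviour.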

[10] = Octanol/TBS buffer distribution co-efficient, […] by shake flask method; type: physicochemical; conditions: octanol/water
Cytochrome P450 3A4 [11] = molecular target: T2, Cytochrome P450 3A4 (Homo sapiens, UniProt P08684); test: Inhibition of CYP3A4 (unknown origin) using BQ as substrate; type: ADME
Procedure, shortened: (§3)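 Active CYP450 enzyme incubated at 37°C for a set time with a fluorogenic probe substrate (BQ, DBF or BFC for CYP3A4; CEC for CYP2C19; AMMC for CYP2D6). IC50 derived from net fluorescent signal.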

Cytochrome P450 3A4 [12] = molecular target: T2, Cytochrome P450 3A4; test: Inhibition of CYP3A4 (unknown origin) using DBF as substrate; type: ADME; procedure, shortened: as §3
Cytochrome P450 2C19 = Cytochrome P450 2C19 (Homo sapiens, UniProt P33261); test: Inhibition of CYP2C19 (unknown origin) using CEC as substrate; type: ADME; procedure, shortened: as §3
Cytochrome P450 2D6 = Cytochrome P450 2D6 (Homo sapiens, UniProt P10635); test: Inhibition of CYP2D6 (unknown origin) using AMMC as substrate; type: ADME; procedure, shortened: as §3
[13] = Drug uptake in mouse serum at 600 mg/kg, po measured at 15 mins by UPLC-MS/MS method; type: ADME, organism-based; conditions: read-out: Drug uptake
Procedure, shortened: (§4)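 Single oral dose (400 mg/kg, 7 mice; 600 mg/kg, 6 mice), dissolved in DMSO and suspended in 0.5% hydroxyethylcellulose–0.1% Tween 80. Blood taken by cardiac puncture under chloroform, one mouse per time point, 15–120 min. Serum proteins precipitated with 2 volumes acetonitrile; analysed by UPLC-MS/MS against blank human serum calibration. Half-life read from the concentration–time curve.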

[14] = Apparent permeability across basolateral to apical side in MDCK cells expressing MDR1 after 1 hr; type: ADME, cell-based, Canis lupus familiaris; conditions: dog
Procedure, shortened: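 MDR1-transfected MDCK cell monolayer; compound applied to the basolateral compartment and incubated 1 h at 37°C. Apparent permeability measured in the B→A direction.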

[15] = Drug uptake in mouse serum at 400 mg/kg, po measured at 15 mins by UPLC-MS/MS method; type: ADME, organism-based; conditions: read-out: Drug uptake; procedure, shortened: as §4
[16] = Drug uptake in mouse serum at 400 mg/kg, po measured at 30 mins by UPLC-MS/MS method; type: ADME, organism-based; conditions: read-out: Drug uptake; procedure, shortened: as §4
[17] = Drug uptake in mouse serum at 400 mg/kg, po measured at 45 mins by UPLC-MS/MS method; type: ADME, organism-based; conditions: read-out: Drug uptake; procedure, shortened: as §4
Serum = test: Drug uptake in mouse serum at 400 mg/kg, po measured at 90 mins by UPLC-MS/MS method; type: ADME, organism-based; conditions: in vivo, 1.5 h, BLD = below limit of detection; procedure, shortened: as §4
[18] = Drug uptake in mouse serum at 600 mg/kg, po measured at 30 mins by UPLC-MS/MS method; type: ADME, organism-based; conditions: read-out: Drug uptake; procedure, shortened: as §4
[19] = Drug uptake in mouse serum at 600 mg/kg, po measured at 45 mins by UPLC-MS/MS method; type: ADME, organism-based; conditions: read-out: Drug uptake; procedure, shortened: as §4
[20] = Drug uptake in mouse serum at 600 mg/kg, po measured at 60 mins by UPLC-MS/MS method; type: ADME, organism-based; conditions: read-out: Drug uptake; procedure, shortened: as §4
[21] = Drug uptake in mouse serum at 600 mg/kg, po measured at 90 mins by UPLC-MS/MS method; type: ADME, organism-based; conditions: read-out: Drug uptake; procedure, shortened: as §4
[22] = Drug uptake in mouse serum at 600 mg/kg, po measured at 120 mins by UPLC-MS/MS method; type: ADME, organism-based; conditions: read-out: Drug uptake; procedure, shortened: as §4
Mus musculus [23] = test: Cmax in mouse at 400 mg/kg, po by UPLC-MS/MS method; type: ADME, organism-based; set-up: dose 400 mg/kg, route oral; conditions: in vivo; procedure, shortened: as §4
Mus musculus [24] = test: Cmax in mouse at 600 mg/kg, po by UPLC-MS/MS method; type: ADME, organism-based; set-up: dose 600 mg/kg, route oral; conditions: in vivo; procedure, shortened: as §4
Mus musculus [25] = test: Half life in mouse at 400 mg/kg, po by UPLC-MS/MS method; type: ADME, organism-based; conditions: in vivo; procedure, shortened: as §4
Mus musculus [26] = test: Time at which drug concentration stays above 3 uM in mouse at 400 mg/kg, po by UPLC-MS/MS method; type: ADME, organism-based; conditions: in vivo
Procedure, shortened: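 Single oral dose in DMSO suspended in 0.5% hydroxyethylcellulose–0.1% Tween 80, given to 7 (400 mg/kg) or 6 (600 mg/kg) mice. Serum came from cardiac puncture under chloroform, one mouse per time point, 15–120 min. Acetonitrile-precipitated serum was analysed by UPLC-MS/MS against calibration in blank human serum.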

[27] = Protein binding in mouse plasma at 600 mg/kg, po by ultra-centrifugation method; type: ADME, organism-based; conditions: read-out: PPB
Mus musculus [28] = test: Drug metabolism in mouse assessed as monoacetylated metabolite formation at 400 to 600 mg/kg, po by UPLC-MS/MS method; type: ADME, organism-based; conditions: in vivo
[29] = molecular target: T1, Botulinum neurotoxin type A

T2 sequence (P08684 whole entry): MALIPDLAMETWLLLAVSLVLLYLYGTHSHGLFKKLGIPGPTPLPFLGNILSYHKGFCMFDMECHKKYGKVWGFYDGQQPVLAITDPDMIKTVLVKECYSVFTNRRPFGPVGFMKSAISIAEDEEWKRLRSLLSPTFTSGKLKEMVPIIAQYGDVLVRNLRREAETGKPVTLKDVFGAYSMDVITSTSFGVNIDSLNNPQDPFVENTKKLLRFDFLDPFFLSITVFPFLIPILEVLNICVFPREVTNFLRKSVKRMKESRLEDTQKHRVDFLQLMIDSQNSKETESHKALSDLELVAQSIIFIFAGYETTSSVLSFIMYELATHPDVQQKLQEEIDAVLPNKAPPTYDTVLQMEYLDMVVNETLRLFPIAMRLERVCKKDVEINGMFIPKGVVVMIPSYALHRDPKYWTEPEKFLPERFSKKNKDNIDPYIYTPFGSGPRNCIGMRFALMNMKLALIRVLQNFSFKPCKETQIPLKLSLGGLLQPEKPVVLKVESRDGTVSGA
Chain of Cytochrome P450 2D6 (P10635 whole entry): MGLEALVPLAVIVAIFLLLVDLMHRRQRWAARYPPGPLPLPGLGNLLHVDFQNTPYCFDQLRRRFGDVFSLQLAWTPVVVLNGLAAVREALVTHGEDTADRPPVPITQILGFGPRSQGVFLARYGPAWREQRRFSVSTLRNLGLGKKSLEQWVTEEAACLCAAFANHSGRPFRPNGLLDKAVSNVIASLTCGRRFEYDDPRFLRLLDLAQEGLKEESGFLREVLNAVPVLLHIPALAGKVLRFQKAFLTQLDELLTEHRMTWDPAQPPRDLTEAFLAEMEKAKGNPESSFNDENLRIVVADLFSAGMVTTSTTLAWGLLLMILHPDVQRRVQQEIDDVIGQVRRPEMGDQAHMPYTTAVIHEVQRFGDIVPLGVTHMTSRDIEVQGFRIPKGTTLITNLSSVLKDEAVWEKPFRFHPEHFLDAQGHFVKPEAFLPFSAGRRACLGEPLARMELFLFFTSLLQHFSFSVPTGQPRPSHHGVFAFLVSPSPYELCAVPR
Chain of Cytochrome P450 2C19 (P33261 whole entry): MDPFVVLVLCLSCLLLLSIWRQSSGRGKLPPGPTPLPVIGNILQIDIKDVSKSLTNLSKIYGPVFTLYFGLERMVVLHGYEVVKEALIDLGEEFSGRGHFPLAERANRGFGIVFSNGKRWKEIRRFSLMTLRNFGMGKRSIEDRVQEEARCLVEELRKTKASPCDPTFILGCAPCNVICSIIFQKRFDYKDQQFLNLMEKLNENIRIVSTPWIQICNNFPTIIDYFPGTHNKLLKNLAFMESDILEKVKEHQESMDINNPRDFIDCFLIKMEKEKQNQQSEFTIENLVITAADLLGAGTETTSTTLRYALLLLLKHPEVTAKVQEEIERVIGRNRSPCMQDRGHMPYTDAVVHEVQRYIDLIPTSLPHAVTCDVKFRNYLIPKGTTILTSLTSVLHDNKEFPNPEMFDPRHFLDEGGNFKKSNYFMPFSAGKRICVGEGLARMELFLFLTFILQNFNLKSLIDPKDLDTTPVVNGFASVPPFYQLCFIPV

SMILES: CC(=O)O[C@H]1C[C@H]2[C@@H]([C@H](OC(C)=O)C[C@@H]3C[C@H](N)CC[C@@]32C)[C@@H]2CC[C@H]([C@H](C)CCCNCCCCNc3ccnc4cc(Cl)ccc34)[C@@]12C
- Activity (Mus musculus [1]): Non-Toxic
- inhibition [2]: 66%
- Activity [3]: 88%
- inhibition [4]: Dose-dependent effect
- IC50 [5]: 10 µM
- Activity [6]: 64%
- Activity [7]: 45%
- Activity (Mus musculus [8]): Non-Toxic
- Activity (Mus musculus [9]): Non-Toxic
- logD [10]: 2.07
- IC50 (Cytochrome P450 3A4 [11]): 1.1 µM
- IC50 (Cytochrome P450 3A4 [12]): 1.2 µM
- IC50 (Cytochrome P450 2C19): 5 µM
- IC50 (Cytochrome P450 2D6): > 10 µM
- concentration at 0.25 h [13]: 11.9 µM
- Papp [14]: 24.6 ×10⁻⁶ cm/s
- concentration at 0.25 h [15]: 3.3 µM
- concentration at 0.5 h [16]: 4 µM
- concentration at 0.75 h [17]: 3.3 µM
- Drug uptake (Serum): Bld
- concentration at 0.5 h [18]: 5.9 µM
- concentration at 0.75 h [19]: 3.1 µM
- concentration at 1 h [20]: 2.5 µM
- concentration at 1.5 h [21]: 4 µM
- concentration at 2 h [22]: 2.4 µM
- Cmax (Mus musculus [23]): 7.8 µM
- Cmax (Mus musculus [24]): 11.9 µM
- t1/2 (Mus musculus [25]): 43 min
- Time (Mus musculus [26]): > 45 min
- fraction unbound [27]: < 0.01
- Drug metabolism (Mus musculus [28]): Metabolite_Notdetected
- IC50 [29]: 8 µM

Source: ChEMBL document CHEMBL4024803, “New Steroidal 4-Aminoquinolines Antagonize Botulinum Neurotoxin Serotype A in Mouse Embryonic Stem Cell Derived Motor Neurons in Postintoxication Model” (J Med Chem, 2018)
